This note sets out measurements from PubChem BioAssay AID504676 (Southern Research Specialized Biocontainment Screening …, 2011).

The test system of the assay is E. coli EV36 K1 capsule, T7 phage lysis, OD600. Nature of the assay: capsule removal specificity in E. coli EV36 – T7 phage, EV36 K1:K-12 hybrid, OD600, set 3, selectivity assay for bacterial capsule biogenesis inhibitor project, dose response (AID 504676). The method, boiled down: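 Material – E. coli EV36 K1/K-12 hybrid bacteria · Buffer or medium – LB broth · Reagent – T7 bacteriophage infection · Doses – dose series from 0.39 to 100 µM final, 1% DMSO · Incubation – 1.5 h pre-phage plus 3 h post-infection, 37 °C · Detection – OD600 absorbance · Read-out basis – lysis by OD600 decrease after T7 infection · Repeats – four replicate wells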

Broadly, the pIC50 is the negative decadic logarithm of the IC50, by convention in mol/L.

SMILES strings stand for the structures. pIC50: −log10 of the molar value.

For `COc1ccc2nc(NC(=O)c3ccco3)sc2c1`, the pIC50 is 4.64.

For the compound `COc1ccc2nc(NC(=O)c3cccs3)sc2c1`, the pIC50 is 5.23.
